Assay results pooled from the literature.
Lines come from different studies, so protocols differ.
Target: Calcium/calmodulin-dependent protein kinase kinase 1 (CAMKK1, Homo sapiens, UniProt Q8N5S9)

Nc1ncc(-c2nc(N3CCOCC3)nc(N3CCOCC3)n2)c(C(F)F)n1  remaining binding (binding, competition with immobilised ligand; 10 µM): 70%
Cn1cncc1[C@](O)(COc1ccc(C#N)cc1-c1ccc(OC(F)(F)F)cc1)c1ccc(C#N)cc1  remaining binding (cell-free assay, competition with immobilised ligand; 1 µM): 77%
COc1ncccc1-c1cnn2ccc(N3CCN(C(=O)OC(C)C)CC3)nc12  remaining binding (binding, competition with immobilised ligand; 1 µM): 77%
CC(C)(C)c1cc(C=C(C#N)C#N)cc(Br)c1O  remaining activity (enzyme activity, inhibitor; 0.5 µM): 120%
Cc1nn(C)cc1-c1nc2c(N3CCN(Cc4ccc(Cl)cc4)CC3)c(Cl)cnc2[nH]1  remaining binding (binding, competition with immobilised ligand; 1 µM): 100%
Cn1cc(-c2cccc(N3CCc4c(sc5c4CC(C)(C)C5)C3=O)c2CO)cc(Nc2ccncn2)c1=O  inhibition (enzyme activity, inhibitor; 1 µM): 4%
N#CC1(c2ccccn2)CCN(Cc2cc(C(=O)O)c(=O)n3ccccc23)CC1  remaining binding (cell-free assay, competition with immobilised ligand; 1 µM): 100%
O=c1[nH]c2ccccc2n1C1CCN(Cc2ccc(-c3[nH]c4cc5ncnc5cc4nc3-c3ccccc3)cc2)CC1  remaining signal (cell-free assay; 0.5 µM): 117%
